Here are results for 16 compounds from ChEMBL document CHEMBL1667787, “Synthesis and in vitro cytotoxicity evaluation of some fluorinated hexahydropyrimidine derivatives” (Bioorg Med Chem Lett, 2011).

As usually defined, the IC50 is the concentration needed to halve the response being measured. Lower therefore signals greater potency in that assay.

The test is described as follows: Cytotoxicity against human COLO320 cells after 72 hrs by Alamar Blue assay. The following applies: COLO 320, 72 h. Type of test: functional, cell-based. The essentials: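 COLO 320 HSR cells (ATCC) kept in RPMI 1640 with 10% FBS, bicarbonate, pyruvate, Hepes and antibiotics at 37 °C, 5% CO2. Seeded 1 × 10^4 cells/well, attached 24 h, then exposed 72 h to compound or DMSO vehicle. AlamarBlue added 1:10, incubated overnight at 37 °C, fluorescence read at 560 nm excitation/590 nm emission. Triplicates, means; IC50 by linear regression.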
(Resazurin is reduced to fluorescent resorufin, in cell work by metabolically active cells.)

In the case of `O=C(c1ccco1)[C@@H]1[C@@H](c2cccc(O)c2)NC(=S)N[C@@]1(O)C(F)(F)F`, the IC50 was more than 100 µM.
`CCOC(=O)[C@@H]1[C@@H](c2ccc3c(c2)OCO3)NC(=S)N[C@@]1(O)C(F)(F)F` displayed an IC50 of 75 µM. That is a double-digit micromolar value.
`CCOC(=O)[C@@H]1[C@@H](c2cccc(O)c2)NC(=S)N[C@@]1(O)C(F)(F)F`: the IC50 is more than 100 µM.
The compound `O=C(c1ccco1)[C@@H]1[C@@H](c2ccccc2)NC(=S)N[C@@]1(O)C(F)(F)F` gave an IC50 of 63 µM.
For the compound `CCOC(=O)[C@@H]1[C@@H](c2cccc(C#N)c2)NC(=S)N[C@@]1(O)C(F)(F)F`, the IC50 is more than 100 µM.
The same measure for `COc1ccc([C@H]2NC(=S)N[C@@](O)(C(F)(F)F)[C@@H]2C(=O)c2cccs2)cc1`: 75 µM; for `O=C(c1ccco1)[C@@H]1[C@@H](c2ccc3c(c2)OCO3)NC(=S)N[C@@]1(O)C(F)(F)F`: 67 µM; for `CCOC(=O)C1=C(C(F)(F)F)NC(SCC(=O)c2ccc(C(F)(F)F)cc2)NC1c1ccc2c(c1)OCO2` (stereo unspecified): 8.1 µM.
For `O=C(c1ccc2ccccc2c1)[C@@H]1[C@@H](c2ccc3c(c2)OCO3)NC(=S)N[C@@]1(O)C(F)(F)F` the value was 9.9 µM.
The compound `COc1ccc([C@H]2NC(=S)N[C@@](O)(C(F)(F)F)[C@@H]2C(=O)c2ccco2)cc1` gave an IC50 of 11.5 µM.
For `COC(=O)[C@@H]1[C@@H](c2cccc(O)c2)NC(=S)N[C@@]1(O)C(F)(F)F`, the 50% inhibitory concentration (IC50) was more than 100 µM.
For `O=C(c1cccs1)[C@@H]1[C@@H](c2cccc(O)c2)NC(=S)N[C@@]1(O)C(F)(F)F` the value was 72 µM; for `CCOC(=O)[C@@H]1[C@@H](c2ccc(F)cc2)NC(=S)N[C@@]1(O)C(F)(F)F`, 75 µM.
`CCOC(=O)[C@@H]1[C@@H](c2ccccc2Br)NC(=S)N[C@@]1(O)C(F)(F)F` gave an IC50 of 73 µM. The IC50 values of the last two compounds are within 1.5-fold of each other.
For `O=C(c1cccs1)[C@@H]1[C@@H](c2ccc3c(c2)OCO3)NC(=S)N[C@@]1(O)C(F)(F)F` the value was 62.5 µM; for `CCOC(=O)C1=C(C(F)(F)F)NC(=S)NC1c1ccc2c(c1)OCO2` (stereo unspecified), 12.2 µM.
